# Results taken from paper PMC11382121 (Molecular Metabolism, 2024).
# Assays:
# humans = details: exposure levels capable of fully blocking the GIPR; cited from earlier work
# [1] = Pharmacokinetics in Göttingen minipigs; assay type: in vivo; details: female, minipig, plasma, sc, 3 nmol/kg
# Procedure, shortened: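 Two female Göttingen minipigs (30–35 kg) per test compound, each given a single SC dose of 3 nmol/kg (0.04 mL/kg) in the inguinal fold or behind the ear. Up to 10 blood samples were drawn via an ear-vein central venous catheter to 129 h into chilled EDTA tubes. Plasma (2000 RCF, 15 min, 4 °C) was frozen and assayed by LC-MS/MS. Half-life came from a one-phase exponential decay fit.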
# [2] = tested on: HFD-induced obese cynomolgus monkeys; assay: Efficacy study in obese non-human primates; assay type: in vivo, M. fascicularis; details: 42-day daily SC treatment
structure (smiles),measurement,setting,value
CC[C@H](C)[C@H](NC(=O)[C@H](CO)NC(=O)[C@H](Cc1ccc(O)cc1)NC(=O)[C@H](CC(=O)O)NC(=O)[C@H](CO)NC(=O)[C@@H](NC(=O)[C@H](Cc1ccccc1)NC(=O)[C@@H](NC(=O)CNC(=O)[C@@H](N)CCC(=O)O)[C@@H](C)O)[C@@H](C)CC)C(=O)N[C@@H](C)C(=O)N[C@@H](CCSC)C(=O)N[C@@H](CC(=O)O)C(=O)N[C@@H](CCCCN)C(=O)N[C@H](C(=O)N[C@@H](Cc1c[nH]cn1)C(=O)N[C@@H](CCC(N)=O)C(=O)N[C@@H](CCC(N)=O)C(=O)N[C@@H](CC(=O)O)C(=O)N[C@@H](Cc1ccccc1)C(=O)N[C@H](C(=O)N[C@@H](CC(N)=O)C(=O)N[C@@H](Cc1c[nH]c2ccccc12)C(=O)N[C@@H](CC(C)C)C(=O)N[C@@H](CC(C)C)C(=O)N[C@@H](C)C(=O)N[C@@H](CCC(N)=O)C(=O)N[C@@H](CCCCN)C(N)=O)C(C)C)[C@@H](C)CC [GIP(3–30)NH2],"nausea, comfort or other side effects",humans,"no alterations in nausea, comfort, or any other side effects"
CC[C@H](C)[C@H](NC(=O)[C@H](CC(C)C)NC(=O)[C@H](Cc1c[nH]c2ccccc12)NC(=O)[C@H](CCC(N)=O)NC(=O)[C@@H](NC(=O)[C@H](Cc1ccccc1)NC(=O)[C@H](C)NC(=O)[C@H](CCCCNC(=O)COCCOCCNC(=O)COCCOCCNC(=O)CC[C@H](NC(=O)CCCCCCCCCCCCCCCCCCC(=O)O)C(=O)O)NC(=O)[C@H](CCC(N)=O)NC(=O)[C@H](C)NC(=O)[C@@H](NC(=O)[C@H](CCCCN)NC(=O)[C@H](CC(=O)O)NC(=O)[C@H](CC(C)C)NC(=O)C(C)(C)NC(=O)[C@@H](NC(=O)[C@H](CO)NC(=O)[C@H](Cc1ccc(O)cc1)NC(=O)[C@H](CC(=O)O)NC(=O)[C@H](CO)NC(=O)[C@@H](NC(=O)[C@H](Cc1ccccc1)NC(=O)[C@@H](NC(=O)CNC(=O)[C@H](CCC(=O)O)NC(=O)C(C)(C)NC(=O)[C@@H](N)Cc1ccc(O)cc1)[C@@H](C)O)[C@@H](C)O)[C@@H](C)CC)[C@@H](C)CC)C(C)C)C(=O)N[C@@H](C)C(=O)NCC(=O)NCC(=O)N1CCC[C@H]1C(=O)N[C@@H](CO)C(=O)N[C@@H](CO)C(=O)NCC(=O)N[C@@H](C)C(=O)N1CCC[C@H]1C(=O)N1CCC[C@H]1C(=O)N1CCC[C@H]1C(=O)N[C@@H](CO)C(N)=O [Tirzepatide],AUC(0-inf),[1],4.12 µM·h
same,half-life,[1],83 h
CCCCCCCCCCCCCCCC(=O)N[C@@H](CCC(=O)NCCCC[C@H](NC(=O)[C@H](C)NC(=O)[C@H](C)NC(=O)[C@H](CCC(N)=O)NC(=O)CNC(=O)[C@H](CCC(=O)O)NC(=O)[C@H](CC(C)C)NC(=O)[C@H](Cc1ccc(O)cc1)NC(=O)[C@H](CO)NC(=O)[C@H](CO)NC(=O)[C@@H](NC(=O)[C@H](CC(=O)O)NC(=O)[C@H](CO)NC(=O)[C@@H](NC(=O)[C@H](Cc1ccccc1)NC(=O)[C@@H](NC(=O)CNC(=O)[C@H](CCC(=O)O)NC(=O)[C@H](C)NC(=O)[C@@H](N)Cc1cnc[nH]1)[C@@H](C)O)[C@@H](C)O)C(C)C)C(=O)N[C@@H](CCC(=O)O)C(=O)N[C@@H](Cc1ccccc1)C(=O)N[C@H](C(=O)N[C@@H](C)C(=O)N[C@@H](Cc1c[nH]c2ccccc12)C(=O)N[C@@H](CC(C)C)C(=O)N[C@H](C(=O)N[C@@H](CCCNC(=N)N)C(=O)NCC(=O)N[C@@H](CCCNC(=N)N)C(=O)NCC(=O)O)C(C)C)[C@@H](C)CC)C(=O)O [Liraglutide],tolerability / side effects,[2],one NHP in the liraglutide monotreatment group that stopped eating and drinking
